Results published in ChEMBL document CHEMBL4842335, “Discovery of penipanoid C-inspired 2-(3,4,5-trimethoxybenzoyl)quinazolin-4(3H)-one derivatives as potential anticancer agents by inhibiting cell proliferation and inducing apoptosis in hepatocellular carcinoma cells” (Eur J Med Chem, 2021).
Active and inactive are the calls of the source. No cut-off for these calls is given here.

Key:
U-251 = assay: Cytotoxicity against human U251 cells assessed as inhibition of proliferation incubated for 72 hrs by MTT assay; assay type: functional, cell-based; details: U-251, 72 h
Summary of the method: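 Cells plated at 3×10³/well, grown overnight in DMEM + 10% FBS, then exposed to compounds (DMSO stocks; 0.1% DMSO negative control) for 72 h at 37 °C. MTT (5 mg/mL in PBS, added at 10%) for 4 h, formazan dissolved in DMSO, A570 read. Inhibition = (Ac−As)/(Ac−Ab)×100; IC50 by calculator; ≥3 independent repeats.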

HepG2 [1] = assay: Cytotoxicity against human HepG2 cells assessed as inhibition rate at 2.5 uM incubated for 72 hrs by MTT assay relative to control; assay type: functional
Summary of the method: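 HepG2 exposed to each compound at 2.5 µM-range single concentration for 72 h at 37 °C after overnight attachment in DMEM + 10% FBS; 0.1% DMSO control. MTT 4 h, DMSO solubilisation, A570; inhibition rate = (Ac−As)/(Ac−Ab)×100.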

L02 = assay: Cytotoxicity against human L-O2 cells assessed as inhibition of proliferation incubated for 72 hrs by MTT assay; assay type: cell-based; details: L02, 72 h
HepG2 [2] = assay: Induction of cell cycle arrest in human HepG2 cells assessed as accumulation at G1 phase at 0.8 uM incubated for 48 hrs by flow cytometry (reference value: 46.88%); assay type: functional
HepG2 [3] = assay: Induction of cell cycle arrest in human HepG2 cells assessed as accumulation at S phase at 0.8 uM incubated for 48 hrs by flow cytometry (reference value: 28.23%); assay type: functional
Summary of the method: (§1)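 HepG2 treated 48 h with 0, 0.8 or 1.6 µM (DMSO control); phase distribution by flow cytometry using a cell cycle and apoptosis kit; mean with SD, n = 3.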

HepG2 [4] = assay: Induction of cell cycle arrest in human HepG2 cells assessed as accumulation at G1 phase at 1.6 uM incubated for 48 hrs by flow cytometry (reference value: 46.88%); assay type: functional
HepG2 [5] = assay: Induction of cell cycle arrest in human HepG2 cells assessed as accumulation at S phase at 1.6 uM incubated for 48 hrs by flow cytometry (reference value: 28.23%); assay type: functional; summary of the method: as §1
HepG2 [6] = assay: Induction of cell cycle arrest in human HepG2 cells assessed as accumulation at G2/M phase at 1.6 uM incubated for 48 hrs by flow cytometry (reference value: 24.89%); assay type: functional; summary of the method: as §1
Bel-7402 [7] = assay: Induction of cell cycle arrest in human Bel-7402 cells assessed as accumulation at S phase at 0.8 uM incubated for 48 hrs by flow cytometry (reference value: 28.48%); assay type: functional
Bel-7402 [8] = assay: Induction of cell cycle arrest in human Bel-7402 cells assessed as accumulation at G1 phase at 1.6 uM incubated for 48 hrs by flow cytometry (reference value: 46.32%); assay type: functional
Bel-7402 [9] = assay: Induction of cell cycle arrest in human Bel-7402 cells assessed as accumulation at G2/M phase at 1.6 uM incubated for 48 hrs by flow cytometry (reference value: 25.20%); assay type: functional
Bel-7402 [10] = assay: Induction of cell cycle arrest in human Bel-7402 cells assessed as accumulation at S phase at 3.2 uM incubated for 48 hrs by flow cytometry (reference value: 28.48%); assay type: functional
[11] = target: Serine/threonine-protein kinase AKT (Homo sapiens) (UniProt P31751+Q9Y243+P31749); assay: Inhibition of Akt phosphorylation in human HepG2 cells incubated for 48 hrs by Western blot analysis; assay type: cell-based; details: dose 1.6-3.2 µM
Sequence of Serine/threonine-protein kinase AKT (Homo sapiens) (P31749 whole entry, looked up): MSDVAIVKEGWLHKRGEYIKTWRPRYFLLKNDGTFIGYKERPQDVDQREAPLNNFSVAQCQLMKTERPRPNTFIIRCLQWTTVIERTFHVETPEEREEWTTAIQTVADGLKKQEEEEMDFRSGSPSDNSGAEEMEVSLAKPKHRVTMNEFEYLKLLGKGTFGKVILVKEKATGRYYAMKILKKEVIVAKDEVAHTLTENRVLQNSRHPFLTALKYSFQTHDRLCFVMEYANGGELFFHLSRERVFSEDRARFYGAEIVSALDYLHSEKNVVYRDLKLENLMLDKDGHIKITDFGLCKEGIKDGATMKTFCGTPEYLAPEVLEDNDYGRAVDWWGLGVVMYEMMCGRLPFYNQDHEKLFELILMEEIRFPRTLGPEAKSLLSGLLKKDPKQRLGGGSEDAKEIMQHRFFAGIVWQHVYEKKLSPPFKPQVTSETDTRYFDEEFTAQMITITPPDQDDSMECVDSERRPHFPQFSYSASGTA
Sequence of Serine/threonine-protein kinase AKT (Homo sapiens) (P31751 whole entry, looked up): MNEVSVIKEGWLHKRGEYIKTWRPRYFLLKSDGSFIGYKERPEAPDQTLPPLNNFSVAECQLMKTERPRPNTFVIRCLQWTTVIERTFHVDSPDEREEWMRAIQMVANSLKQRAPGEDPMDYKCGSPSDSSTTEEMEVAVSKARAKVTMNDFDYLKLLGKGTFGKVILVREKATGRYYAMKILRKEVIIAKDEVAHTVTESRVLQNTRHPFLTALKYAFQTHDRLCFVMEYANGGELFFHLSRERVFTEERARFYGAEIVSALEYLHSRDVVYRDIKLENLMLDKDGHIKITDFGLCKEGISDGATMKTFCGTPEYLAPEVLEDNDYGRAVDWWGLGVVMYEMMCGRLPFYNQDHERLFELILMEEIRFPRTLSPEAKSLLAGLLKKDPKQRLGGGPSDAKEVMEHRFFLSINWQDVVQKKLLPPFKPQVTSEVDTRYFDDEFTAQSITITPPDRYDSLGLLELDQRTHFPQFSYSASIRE
Sequence of Serine/threonine-protein kinase AKT (Homo sapiens) (Q9Y243 whole entry, looked up): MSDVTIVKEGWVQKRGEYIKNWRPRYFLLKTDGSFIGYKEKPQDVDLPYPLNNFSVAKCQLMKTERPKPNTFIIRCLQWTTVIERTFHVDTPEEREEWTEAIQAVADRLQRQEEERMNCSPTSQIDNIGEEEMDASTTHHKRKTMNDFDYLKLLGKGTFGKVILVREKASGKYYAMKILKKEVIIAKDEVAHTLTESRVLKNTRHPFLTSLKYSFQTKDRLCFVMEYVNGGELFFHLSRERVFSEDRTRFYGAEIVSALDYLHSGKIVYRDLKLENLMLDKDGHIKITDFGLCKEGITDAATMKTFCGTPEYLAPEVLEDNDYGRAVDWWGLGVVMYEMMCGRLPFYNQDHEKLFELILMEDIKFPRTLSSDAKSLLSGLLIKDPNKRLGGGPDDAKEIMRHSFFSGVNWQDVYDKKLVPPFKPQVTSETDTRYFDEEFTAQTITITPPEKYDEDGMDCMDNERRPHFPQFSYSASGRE
Summary of the method: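 HepG2 treated 48 h with 0, 1.6 or 3.2 µM; lysates run on 12.5% SDS-PAGE, PVDF transfer, primary antibodies (AKT, p-AKT, ERK1/2, p-ERK1/2; 1:1000) overnight at 4 °C, HRP secondaries 1 h, chemiluminescence. Phosphorylation quantified relative to untreated control set to 1; SD, n = 3.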

HepG2 [12] = assay: Induction of apoptosis in human HepG2 cells assessed as early apoptotic cells at 0.8 uM incubated for 48 hrs by Annexin V and dead cell assay kit (reference value: 4.55%); assay type: functional
Summary of the method: (§2)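 HepG2 cells were grown in DMEM and exposed to 0, 0.8, 1.6 or 3.2 µM test agent or DMSO vehicle for 48 h. Apoptosis was then read on a Muse cell analyzer using an Annexin V & Dead Cell kit, which separates live, early apoptotic, late apoptotic and dead populations. The figure legend gives n = 3 with SEM.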

HepG2 [13] = assay: Induction of apoptosis in human HepG2 cells assessed as late apoptotic cells at 0.8 uM incubated for 48 hrs by Annexin V and dead cell assay kit (reference value: 1%); assay type: functional; summary of the method: as §2
HepG2 [14] = assay: Induction of apoptosis in human HepG2 cells assessed as dead cells at 1.6 uM incubated for 48 hrs by Annexin V and dead cell assay kit (reference value: 0.55%); assay type: functional; summary of the method: as §2
HepG2 [15] = assay: Induction of apoptosis in human HepG2 cells assessed as early apoptotic cells at 3.2 uM incubated for 48 hrs by Annexin V and dead cell assay kit (reference value: 4.55%); assay type: functional; summary of the method: as §2
HepG2 [16] = assay: Induction of apoptosis in human HepG2 cells assessed as late apoptotic cells at 3.2 uM incubated for 48 hrs by Annexin V and dead cell assay kit (reference value: 1%); assay type: functional; summary of the method: as §2
HepG2 [17] = assay: Induction of apoptosis in human HepG2 cells assessed as dead cells at 3.2 uM incubated for 48 hrs by Annexin V and dead cell assay kit (reference value: 0.55%); assay type: functional; summary of the method: as §2
HepG2 [18] = assay: Induction of reactive oxygen species generation in human HepG2 cells incubated for 48 hrs by DCFH-DA based fluorescent microscopy; assay type: functional, cell-based; details: dose 1.6-3.2 µM
Summary of the method: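 HepG2 cultured 48 h with 0, 0.8, 1.6 or 3.2 µM, washed, loaded with […] DCFH-DA for 20 min at 37 °C in the dark; fluorescence viewed by microscopy.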

[19] = Toxicity in BALB/c mouse xenografted with human HepG2 cells at 4 to 8 mg/kg, ip relative to control; assay type: organism-based; details: in vivo, dose 4-8 mg/kg
Summary of the method: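 Female BALB/c nude mice (14–17 g) carrying s.c. HepG2 xenografts (100–200 mm³), 5 per group. Dosed i.p. daily for 20 days at 4 or 8 mg/kg in 15% N-methylpyrrolidone/25% Solutol HS-15/60% saline, with vehicle controls. Body weight tracked over the treatment.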

[20] = target: Mitogen-activated protein kinase; ERK1/ERK2 (Homo sapiens) (UniProt P27361+P28482); assay: Upregulation of ERK1/2 phosphorylation in human Bel-7402 cells incubated for 48 hrs by Western blot analysis
Sequence of Mitogen-activated protein kinase; ERK1/ERK2 (Homo sapiens) (P27361 whole entry, looked up): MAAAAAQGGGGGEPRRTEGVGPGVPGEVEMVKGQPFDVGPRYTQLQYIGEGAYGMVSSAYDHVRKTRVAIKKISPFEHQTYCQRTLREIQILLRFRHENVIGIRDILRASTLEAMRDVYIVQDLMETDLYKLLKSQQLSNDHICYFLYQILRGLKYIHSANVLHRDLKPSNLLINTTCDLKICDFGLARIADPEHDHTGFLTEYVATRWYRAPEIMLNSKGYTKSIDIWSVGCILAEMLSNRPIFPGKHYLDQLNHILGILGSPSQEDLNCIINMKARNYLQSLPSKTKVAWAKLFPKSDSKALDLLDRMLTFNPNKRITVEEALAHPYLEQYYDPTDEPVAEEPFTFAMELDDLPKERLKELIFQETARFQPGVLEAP
Sequence of Mitogen-activated protein kinase; ERK1/ERK2 (Homo sapiens) (P28482 whole entry, looked up): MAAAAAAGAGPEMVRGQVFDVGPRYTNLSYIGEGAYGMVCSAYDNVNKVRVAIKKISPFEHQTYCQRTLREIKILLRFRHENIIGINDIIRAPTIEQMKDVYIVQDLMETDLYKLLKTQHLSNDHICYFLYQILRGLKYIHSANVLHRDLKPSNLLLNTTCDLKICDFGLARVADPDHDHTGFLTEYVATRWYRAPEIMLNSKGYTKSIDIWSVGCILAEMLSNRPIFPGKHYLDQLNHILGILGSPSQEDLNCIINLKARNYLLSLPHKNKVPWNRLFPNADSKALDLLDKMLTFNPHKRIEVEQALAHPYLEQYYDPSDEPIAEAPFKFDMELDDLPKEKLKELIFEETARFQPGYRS

HepG2 [21] = assay: Induction of apoptosis in human HepG2 cells assessed as increase in cleaved PARP level at 1.6 to 3.2 uM after 48 hrs by Western blot analysis; details: dose 1.6-3.2 µM
HepG2 [22] = assay: Induction of apoptosis in human HepG2 cells assessed as increase in cleaved Caspase 3 level at 1.6 to 3.2 uM after 48 hrs by Western blot analysis; details: dose 1.6-3.2 µM

`COc1cc(C(=O)c2nc3ccccc3c(=O)[nH]2)cc(OC)c1OC` gave an IC50 (U-251) of 5.48 µM, an inhibition at 2.5 µM (HepG2 [1]) of 73% and an IC50 (L02) of 6.01 µM. For the same compound, the Activity (HepG2 [2]) was 37.84%, the Activity (HepG2 [3]) was 33.43% and the Activity (HepG2 [4]) was 29.17%. The Activity (HepG2 [5]) was 35.65%, the Activity (HepG2 [6]) was 35.18% and the Activity (Bel-7402 [7]) was 33.11%. For the same compound, the Activity (Bel-7402 [8]) was 33.07%, the Activity (Bel-7402 [9]) was 32.43% and the Activity (Bel-7402 [10]) was 32.14%. For the same compound, the inhibition [11] was “Dose-Dependent Effect”, the Activity (HepG2 [12]) was 5.8% and the Activity (HepG2 [13]) was 2%. The Activity (HepG2 [14]) was 0.95%, the Activity (HepG2 [15]) was 22.1% and the Activity (HepG2 [16]) was 24.15%. The Activity (HepG2 [17]) was 0.55%, the Activity (HepG2 [18]) was “Active” and the Activity [19] was “Non-Toxic”. The Activity [20] was “Dose-Dependent Effect”, the Activity (HepG2 [21]) was “Active” and the Activity (HepG2 [22]) was “Active”.
